Structures are written as SMILES.

A short description of the data set: Toxicity liver stage against HepG2, at 10uM. Also noted: test concentration 10 uM, cell line HepG2-A16-CD81EGFP. It is filed as cell-based. Particulars: human, HepG2-A16-CD81EGFP cells; read-out: INHIBITION
The essentials:
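Uninfected HepG2-A16-CD81EGFP cells, 3 × 10^3 per well, 1536-well, plated on prespotted compound at 10 μM final, parasite-free screening media added to match infected plates; puromycin 10 μM positive, DMSO 0.5% negative; run in parallel with 48 h PbLuc assay at 37 °C, 5% CO2; viability by CellTiter-Glo luminescence, normalized to controls.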
`O=C(C1CC1)N1C[C@@H](F)[C@@H](OCc2nc3cc(F)ccc3[nH]2)C1`: the cytotoxicity at 10 µM is -6.92%. The same measure for `CCN(CC)C1(Cc2cc(-c3ccccn3)on2)COC1`: 1.41%. Turning to `O=C1Nc2ccccc2/C1=C1\CCCCN1`, the cytotoxicity at 10 µM was determined as 4.95%. In the case of `C[C@H](NC(=O)N1CCN(c2ccc(Cl)cc2)CC1)C(=O)N1CCSCC1`, the cytotoxicity at 10 µM was -6.3%. Regarding `CCOc1ccc(S(=O)(=O)NCCc2ccc(N(C)C)cc2)cc1C`, the cytotoxicity at 10 µM is -6.48%.

For `COCCN1C[C@H]2CCN(C(=O)c3cc(C)on3)CC[C@H]2S1(=O)=O`, the cytotoxicity at 10 µM was -1.69%. Regarding `O=C(c1ccco1)N1CCC2(CCC(=O)N2Cc2ccncc2)CC1`, the cytotoxicity at 10 µM was determined as 1.29%. Consider `CN(C)CCOCC1CN(C(=O)c2cccnc2)Cc2ccnn2C1` (stereo not given), for which the cytotoxicity at 10 µM stood at 5.57%. The same measure for `CCC1=N[C@@]2(CC[C@@H]3CN(C(=O)Nc4ccccc4)C[C@@H]32)C(=O)N1CC`: 2.93%; for `Cc1occc1C(=O)N1CC(C(=O)N2CCOCC2)C2(CCOCC2)C1` (stereo not given): 7.37%. Consider `CCC1=N[C@@]2(CC[C@@H]3CN(S(=O)(=O)CC(C)C)C[C@@H]32)C(=O)N1CC1CC1`, for which the cytotoxicity at 10 µM amounted to 0.457%. With `COCC1CN(C(=O)C2=CCCCC2)Cc2cnn(CC3CC3)c21` (stereo not given), the cytotoxicity at 10 µM stood at 3.46%.

As to `COCC1CC2(CCN(C(=O)c3occc3C)CC2)CO1` (stereo not given), the cytotoxicity at 10 µM amounted to 0.982%. Regarding `CSCc1cccc(S(=O)(=O)Nc2cc(C)on2)c1`, the cytotoxicity at 10 µM stood at 6.27%. Turning to `CNc1cncc(C2CCN(C(=O)c3cnco3)CC2)n1`, the cytotoxicity at 10 µM is -5.68%. As for `COc1ccc(-c2cc3nc(CCNC(=O)C4CC4)nn3cn2)cc1`, the cytotoxicity at 10 µM stood at 8.38%. Take `CC(NC(=O)CCn1c(=O)oc2ccccc21)c1ccccn1` (stereo not given): the cytotoxicity at 10 µM was -3.34%. The same measure for `O=C(CCn1c(C(F)(F)F)cc2cccnc21)NC1CCCC1`: -14.3%; for `Cc1nc(C)n(CC(=O)N2CCc3ncc(Cl)cc3C2)n1`: -18.8%. On to `COc1ccccc1C1=NOC(CC2(C(=O)NCCO)CCOCC2)C1` (stereo not given), for which the cytotoxicity at 10 µM is -26.2%. `Cc1nc2ccc(C(=O)N3C[C@@H](O)[C@H](N4CCOCC4)C3)cc2[nH]1`: the cytotoxicity at 10 µM was -5.81%. The same measure for `CN(C)Cc1ccnc(C2CN(Cc3c(F)cccc3F)CCO2)n1` (stereo not given): -3.14%; for `Cc1nc(O)c2nnn(C[C@H]3CCCN3C(=O)c3ccc(F)cc3)c2n1`: -4.28%; for `Cn1cc(CN2CCC(c3[nH]ncc3S(C)(=O)=O)C2)cn1` (stereo not given): -4.55%.

For the compound `CCCc1noc(C(C)N2CC(n3cccn3)C2)n1` (stereo not given), the cytotoxicity at 10 µM stood at 2.13%.

As to `CCOC1CCCN(C(=O)CCOc2ccc(C)cc2OC)C1` (stereo not given), the cytotoxicity at 10 µM was -9.22%. The value for `COCCNC(=O)N1CCN(c2cc(F)ccc2F)CC1` was -5.95%; that for `COc1ccnc(NC(Cc2ccccc2)C(=O)N(C)C)n1` (stereo not given) was 6.39%; that for `Cn1ccc(C(=O)N2CCCC(CNS(C)(=O)=O)C2)cc1=O` (stereo not given) was 0.193%. Take `CC(C)C(=O)Nc1ccc(C(O)Cn2nc(-c3cccs3)oc2=O)cc1` (stereo not given): the cytotoxicity at 10 µM was -5.31%. With `COc1ncccc1CNC(=O)N(Cc1ccccc1F)C1CC1`, the cytotoxicity at 10 µM is 2.99%. Turning to `FC(F)COc1ccccc1NCc1nnsc1Cl`, the cytotoxicity at 10 µM was -2.63%.

With `CCCS(=O)(=O)N1CCCC1c1cccc(N(C)C)c1` (stereo not given), the cytotoxicity at 10 µM is 1.62%. As for `NC(=O)C1CCCN1C1CCN(C(=O)c2cccc3c2OCO3)CC1` (stereo not given), the cytotoxicity at 10 µM was -0.353%. Consider `c1ccc(N(CCn2cncn2)CC2CC2)cc1`, for which the cytotoxicity at 10 µM is 3.04%. For `Cc1n[nH]c(C)c1NC(=O)NCc1ccccn1`, the cytotoxicity at 10 µM is 1.85%.

Turning to `CCC1COCCN1C(=O)NCc1nccn1CC(C)C` (stereo not given), the cytotoxicity at 10 µM was -3.36%.

Consider `N#Cc1ccc(NC2CCN(CC(F)F)CC2)c(F)c1`, for which the cytotoxicity at 10 µM is -5.3%.

Consider `CCOc1cc(C(=O)NS(C)(=O)=O)cc(-c2ccccc2)c1OC`, for which the cytotoxicity at 10 µM came to 12.5%. Regarding `CC(C)c1nncn1CCNC(=O)c1c(O)cc(F)cc1F`, the cytotoxicity at 10 µM was -1.99%.

Turning to `CC(C)NC(=O)COc1nc(C(C)(C)C)no1`, the cytotoxicity at 10 µM is -7.48%. Take `O=C(NCCCO)Nc1cccc(Cl)c1F`: the cytotoxicity at 10 µM amounted to 2.79%. Take `CC(C)Cc1cc(C(=O)NCCc2ccc(S(C)(=O)=O)cc2)[nH]n1`: the cytotoxicity at 10 µM is -8.93%. The value for `O=C1N(Cc2cccc(F)c2)CCC12CCCN(c1ncc(F)cn1)C2` (stereo not given) was 0.797%; that for `CC[C@@H](C)[C@@H](N)C(=O)Nc1cccc(-c2cnc(N(C)CCO)nc2)c1` was -5.89%.

As for `c1ccc2c(c1)CN(c1ncnc3sc4c(c13)CCNC4)CCO2`, the cytotoxicity at 10 µM was determined as 5.08%. With `C[C@@H]1CN(c2nc(N)nc3c2CCC3)C[C@]1(C)O`, the cytotoxicity at 10 µM turned out to be 4.6%. Consider `CC(C)[C@@H]1CN(C(=O)CCn2ccccc2=O)C[C@H]1NS(C)(=O)=O`, for which the cytotoxicity at 10 µM was 6.2%. On to `Cc1cc(C(F)(F)F)nc(CCNC(C)Cn2cncn2)n1` (stereo not given), for which the cytotoxicity at 10 µM came to 12%.

As to `CN1CCN([C@H]2CCN(C(=O)c3nn(C)cc3Cl)C[C@H]2CCCO)CC1`, the cytotoxicity at 10 µM was -2.86%. `CCCc1cc(C(=O)N2CC(c3ccncc3)C2)ccn1`: the cytotoxicity at 10 µM turned out to be 2.36%. The value for `CN(C)CC1(O)CCCN(C(=O)CCc2nc3cccnc3n2C)C1` (stereo not given) was 0.0448%; that for `COCc1cc(N2CCOC(c3ccc(Cl)cc3)C2)ncn1` (stereo not given) was 1.92%. Regarding `Cc1cc(N2CCC(N3CCOCC3)C2)n2nc(C)c(C)c2n1` (stereo not given), the cytotoxicity at 10 µM worked out at 3.9%. `C[C@@H]1CN(Cc2cc3ccccc3n2C)CC[C@@]1(O)C1CC1`: the cytotoxicity at 10 µM was -2.07%. The value for `CN(C)CCC1CCCCN1Cc1cnc(-c2ccccn2)nc1` (stereo not given) was 3.74%.

`Cc1cnc(C(=O)N(C)Cc2nc(-c3ccccn3)no2)cn1`: the cytotoxicity at 10 µM is 3.42%. In the case of `Cc1cc(C)n(CC(C)NCCn2nc(C)c(Cl)c2C)n1` (stereo not given), the cytotoxicity at 10 µM was -5.44%. Take `Cc1nc[nH]c1-c1nccn1CCN(C)S(C)(=O)=O`: the cytotoxicity at 10 µM was -6.03%. Take `Cc1cc(C(=O)N2CCCC(c3nccn3Cc3ccncc3)C2)no1` (stereo not given): the cytotoxicity at 10 µM came out at 0.471%. The same measure for `CSc1nccc(N2CCC(NCc3nc(C)cc(C)n3)CC2)n1`: 3.41%; for `CSCC(=O)N1CCC(c2nccn2Cc2cscn2)CC1`: -6.6%; for `COc1ccc([C@@H]2CN(C(=O)Cc3cccs3)C[C@H]2NC(C)=O)cc1`: -1.16%. On to `Cn1ncc(N2CCC(CNC(=O)[C@@H](N)C3CCCCC3)CC2)cc1=O`, for which the cytotoxicity at 10 µM was 12.7%. The same measure for `O=C(O)c1cc(-c2ccc3c(c2)OCO3)cc(S(=O)(=O)NC2CC2)c1`: 2.8%; for `CC(C)O[C@H]1CN(Cc2cnc3c(-c4ccccc4)cnn3c2)C[C@@H]1O`: 3.45%. Consider `CCN(CC)c1ccc(-c2ccc(C)c(S(N)(=O)=O)c2)nn1`, for which the cytotoxicity at 10 µM was -7.99%. Take `CCN1CC2(CCN(C(=O)C3CSC(C)(C)C(=O)N3)CC2)CC1=O` (stereo not given): the cytotoxicity at 10 µM was found to be 1.72%. The value for `O=C(c1cn2ccsc2n1)N1CCOCC(O)(CN2CCCC2)C1` (stereo not given) was 4.6%. The same measure for `CCN1CCC2(CCC1=O)CN(c1ccnc(SC)n1)CCN2C` (stereo not given): 17.7%; for `CCSCC(C)NCc1nncn1C1CCCCC1` (stereo not given): 15.3%; for `Cc1nn(CC(=O)n2cccn2)c(C)c1I`: -11.5%. Regarding `COc1c(C2CCCN2C(=O)c2sc(C)nc2C)c(C)nn1C` (stereo not given), the cytotoxicity at 10 µM came to 3.62%. For the compound `Cc1ncc(CN2CCN(c3ccc4nncn4n3)C(C)C2)s1` (stereo not given), the cytotoxicity at 10 µM is -9.04%. The same measure for `O=C(Cc1cccc(O)c1)NCCCNC(=O)c1cccc(F)c1`: 1.65%; for `Cc1cc(C)n(CC2CN(CC(=O)NC3CCCCC3)CCO2)n1` (stereo not given): -5.17%; for `Cc1nc(C2CCCN(C(=O)c3ccc(OCC4CC4)nc3)C2)no1` (stereo not given): -4.41%. For the compound `CCNC(c1ccc(C(C)C)cc1)c1cccnc1` (stereo not given), the cytotoxicity at 10 µM is -1.66%. Take `O=C(c1cnc(C2CC2)s1)N1CCCC1Cn1cccn1` (stereo not given): the cytotoxicity at 10 µM is -5.09%. The same measure for `Cc1nc(C)n(C2CCCN(C(=O)c3cn4c(C)cccc4n3)C2)n1` (stereo not given): -7.72%; for `Cn1nccc1C(=O)N1CCC2(CC1)COC(COc1ccccn1)C2` (stereo not given): -7.18%; for `COc1cccc(CN2CCCC3(CCN(C(=O)N4CCCC4)C3)C2)c1` (stereo not given): -4.34%. `Cc1ccc(N2CCC3(CC2)CCN(C2CCOC2)CC3)nn1` (stereo not given): the cytotoxicity at 10 µM stood at 7.67%. Take `CN(C)C(=O)[C@@H]1CCO[C@@H]2CCN(c3ncccn3)C[C@@H]21`: the cytotoxicity at 10 µM stood at 8.31%. With `Cn1cc(CN2CCCC23CCN(Cc2nccn2C)CC3)cn1`, the cytotoxicity at 10 µM was -5.64%.

`CC(C)NC(=O)C1CCC2(CCN(Cc3cnn(C)c3)CC2)CO1` (stereo not given): the cytotoxicity at 10 µM came out at 9.67%.

Consider `Fc1cnc(N2CC[C@@H]3CN(Cc4ccncc4)CCO[C@@H]3C2)nc1`, for which the cytotoxicity at 10 µM came to 5.38%. Regarding `Cc1nn(C)c(C)c1S(=O)(=O)N1C[C@@H]2C[C@@H](C)O[C@@H]2C1`, the cytotoxicity at 10 µM came out at 0.788%. Regarding `O=C(c1ccco1)N1CCOCC2(CCN(C3CCOCC3)C2)C1` (stereo not given), the cytotoxicity at 10 µM amounted to 3.07%.

In the case of `Cn1cnc2c1C(COCc1ccccc1)N(Cc1cccnc1)CC2` (stereo not given), the cytotoxicity at 10 µM was found to be 9.61%. Turning to `c1cncc(C[C@H]2[C@H](N3CCOCC3)CCN2Cc2nccs2)c1`, the cytotoxicity at 10 µM was determined as 8.82%. As for `CC(C)n1nc(Cn2cccn2)c2c1CN(CC1CCOC1)C2` (stereo not given), the cytotoxicity at 10 µM is 7.13%. The same measure for `Cn1cc(CN2C[C@H]3CCC[C@@]3(COCC3CC3)C2)cn1`: -97.8%; for `N#Cc1cccc(CN2C[C@@H]3CN(c4ncccn4)C[C@@H]3C2)c1`: 8.04%; for `CNC(=O)[C@H]1C[C@H]2CN(Cc3ccc(OC)cc3)C[C@@H]1O2`: 3.02%.

Source of the values: ChEMBL document CHEMBL4513216, “Probing the Open Global Health Chemical Diversity Library for Multistage-Active Starting Points for Next-Generation Antimalarials” (ACS Infect Dis, 2020).
